Legend:
[1] = molecular target: T1, Alpha-1B adrenergic receptor (Homo sapiens, UniProt P35368); experiment: Displacement of [3H]prazosin from human recombinant alpha1B adrenoceptor expressed in CHO cells after 30 mins by liquid scintillation counting; assay type: cell-based
T1 sequence (P35368 whole entry): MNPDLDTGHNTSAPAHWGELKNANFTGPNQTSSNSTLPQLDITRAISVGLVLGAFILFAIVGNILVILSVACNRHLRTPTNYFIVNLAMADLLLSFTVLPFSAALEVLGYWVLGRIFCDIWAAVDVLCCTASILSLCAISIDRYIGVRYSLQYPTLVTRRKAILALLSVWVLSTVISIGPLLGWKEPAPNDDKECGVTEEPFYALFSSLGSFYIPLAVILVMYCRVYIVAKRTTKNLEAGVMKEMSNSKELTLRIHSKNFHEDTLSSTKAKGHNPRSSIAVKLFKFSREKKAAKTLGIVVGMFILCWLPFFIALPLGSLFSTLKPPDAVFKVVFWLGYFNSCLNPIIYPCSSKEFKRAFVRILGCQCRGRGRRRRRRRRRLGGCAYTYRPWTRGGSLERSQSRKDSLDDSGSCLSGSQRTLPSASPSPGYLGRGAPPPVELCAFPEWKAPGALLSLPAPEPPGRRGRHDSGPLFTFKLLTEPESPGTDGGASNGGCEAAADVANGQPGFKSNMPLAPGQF
Procedure, shortened: (§1)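 CHO cells were stably transfected by electroporation with each human α1 subtype. Membranes (70 µg protein) were incubated in 50 mM Tris pH 7.4 with 0.1–0.4 nM [3H]prazosin and competitor (1 pM–1 µM) for 30 min at 25 °C. Nonspecific binding with 10 µM tamsulosin. Filtration and scintillation counting. pKi from 2–3 experiments in duplicate.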

Rattus norvegicus [2] = species: Rattus norvegicus; experiment: Selectivity ratio of Kb for alpha1D adrenoceptor in Wistar rat thoracic aorta to Kb for alpha1B adrenoceptor in Wistar rat spleen; assay type: tissue-based
[3] = molecular target: T2, Alpha-1A adrenergic receptor (Rattus norvegicus) (UniProt P43140); experiment: Antagonist activity at alpha1A adrenoceptor in Wistar rat vas deferans assessed as noradrenaline-induced contractions after 30 mins
T2 sequence (whole entry): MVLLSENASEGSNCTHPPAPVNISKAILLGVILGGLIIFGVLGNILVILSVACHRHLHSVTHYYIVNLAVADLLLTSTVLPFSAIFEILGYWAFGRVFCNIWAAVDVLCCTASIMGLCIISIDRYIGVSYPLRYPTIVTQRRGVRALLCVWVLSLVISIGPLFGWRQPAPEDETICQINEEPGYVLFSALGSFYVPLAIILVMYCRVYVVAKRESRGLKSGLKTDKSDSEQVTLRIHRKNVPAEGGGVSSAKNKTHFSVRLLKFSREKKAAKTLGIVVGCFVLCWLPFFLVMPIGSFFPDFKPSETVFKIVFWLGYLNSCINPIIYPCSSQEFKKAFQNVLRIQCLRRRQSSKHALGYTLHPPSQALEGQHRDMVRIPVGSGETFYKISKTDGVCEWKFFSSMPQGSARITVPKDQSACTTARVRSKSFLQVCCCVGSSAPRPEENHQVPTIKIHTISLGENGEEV

[4] = molecular target: T3, 5-hydroxytryptamine receptor 1A (Homo sapiens, UniProt P08908); experiment: Displacement of [3H]8-OH-DPAT from human recombinant 5-HT1A receptor expressed in HeLa cells after 30 mins by liquid scintillation counting; assay type: cell-based
T3 sequence (P08908 whole entry): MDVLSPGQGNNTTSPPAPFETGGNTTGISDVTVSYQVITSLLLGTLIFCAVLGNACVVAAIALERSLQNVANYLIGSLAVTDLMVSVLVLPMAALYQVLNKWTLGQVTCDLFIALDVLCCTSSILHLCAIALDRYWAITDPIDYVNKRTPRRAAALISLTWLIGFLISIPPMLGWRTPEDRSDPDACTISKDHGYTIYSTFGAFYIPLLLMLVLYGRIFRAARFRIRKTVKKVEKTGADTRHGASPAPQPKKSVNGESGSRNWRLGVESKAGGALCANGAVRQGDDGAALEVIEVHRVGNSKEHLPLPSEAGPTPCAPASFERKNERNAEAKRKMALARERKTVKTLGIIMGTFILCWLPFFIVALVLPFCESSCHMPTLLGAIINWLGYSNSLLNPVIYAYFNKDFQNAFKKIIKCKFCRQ
Procedure, shortened: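 HeLa cells stably carrying genomic clone G-21 were grown in DMEM with 10% FCS, then lysed in Tris/EDTA pH 7.4. Membranes (80–90 µg protein) were incubated in 50 mM Tris, 2.5 mM MgCl2, 10 µM pargyline, pH 7.4, with 1 nM [3H]8-OH-DPAT and competitor (1 pM–1 µM) for 30 min at 30 °C, in triplicate. Nonspecific binding with 10 µM 5-HT. pKi from 2–3 experiments.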

Rattus norvegicus [5] = species: Rattus norvegicus; experiment: Selectivity ratio of Kb for alpha1D adrenoceptor in Wistar rat thoracic aorta to Kb for alpha1A adrenoceptor in Wistar rat vas deferans; assay type: tissue-based
[6] = molecular target: T4, Alpha-1D adrenergic receptor (Homo sapiens, UniProt P25100); experiment: Displacement of [3H]prazosin from human recombinant alpha1D adrenoceptor expressed in CHO cells after 30 mins by liquid scintillation counting; assay type: cell-based; procedure, shortened: as §1
T4 sequence (P25100 whole entry): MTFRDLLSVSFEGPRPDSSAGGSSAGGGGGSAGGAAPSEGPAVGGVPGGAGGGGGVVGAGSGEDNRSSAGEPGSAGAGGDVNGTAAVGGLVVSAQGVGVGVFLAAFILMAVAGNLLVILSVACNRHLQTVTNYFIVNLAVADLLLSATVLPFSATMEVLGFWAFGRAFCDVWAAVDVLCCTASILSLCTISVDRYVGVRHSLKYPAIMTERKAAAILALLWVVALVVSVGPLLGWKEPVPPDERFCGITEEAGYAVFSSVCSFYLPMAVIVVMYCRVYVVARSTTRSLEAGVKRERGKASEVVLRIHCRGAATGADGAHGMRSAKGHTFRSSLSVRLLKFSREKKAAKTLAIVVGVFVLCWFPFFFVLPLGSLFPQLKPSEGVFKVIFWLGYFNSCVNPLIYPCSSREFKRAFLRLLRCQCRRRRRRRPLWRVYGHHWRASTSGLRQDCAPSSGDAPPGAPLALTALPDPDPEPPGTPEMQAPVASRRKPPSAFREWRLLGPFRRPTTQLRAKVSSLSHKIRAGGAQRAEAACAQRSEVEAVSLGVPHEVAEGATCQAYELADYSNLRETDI

Compound	Ki [1]	Ratio (Rattus norvegicus [2])	pKb [3]	Ki [4]	Ratio (Rattus norvegicus [5])	Ki [6]
COc1ccccc1N1CCN(CC2COC3(CCN(C(=O)C(F)(F)F)CC3)O2)CC1 (stereo unspecified)	1000 nM	0.31	6.97	324 nM	3.39	417 nM
COc1ccccc1N1CCN(CC2COC3(CCCCC3)O2)CC1 (stereo unspecified)	126 nM	14.4	6.78	5.13 nM	12.6	> 1000 nM
COc1ccccc1N1CCN(CC2COC3(CCS(=O)(=O)CC3)O2)CC1 (stereo unspecified)	288 nM	0.34	7.34	81.3 nM	0.72	51.3 nM
COc1ccccc1N1CCN(CC2COC3(CCN(C(=O)C4CCCCC4)CC3)O2)CC1 (stereo unspecified)	110 nM	0.49	6.95	20.4 nM	1.17	39.8 nM
COc1ccccc1N1CCN(CC2COC3(CCN(C(=O)c4ccccc4)CC3)O2)CC1 (stereo unspecified)	67.6 nM	0.18	7.71	58.9 nM	0.55	20.4 nM
COc1ccccc1N1CCN(CC2COC3(CCN(c4ccccc4)CC3)O2)CC1 (stereo unspecified)	155 nM	0.74	7.78	15.8 nM	0.44	8.13 nM
COc1ccccc1N1CCN(CC2COC3(CCSCC3)O2)CC1 (stereo unspecified)	141 nM	0.16	7.6	9.33 nM	0.17	14.8 nM
COc1ccccc1N1CCN(CC2COC3(CCN(c4ccccn4)CC3)O2)CC1 (stereo unspecified)	1000 nM	0.1	7.63	8.91 nM	0.17	22.9 nM
COc1ccccc1N1CCN(CC2COC3(CCN(C(=O)c4ccc(C(F)(F)F)cc4)CC3)O2)CC1 (stereo unspecified)	63.1 nM	0.09	7.79	50.1 nM	0.31	11 nM
COc1ccccc1N1CCN(CC2COC3(CCN(S(=O)(=O)c4ccc(Cl)cc4)CC3)O2)CC1 (stereo unspecified)	69.2 nM	1.02	7.24	37.2 nM	1.35	7.08 nM
COc1ccccc1N1CCN(CC2COC3(CCN(S(=O)(=O)c4ccc([N+](=O)[O-])cc4)CC3)O2)CC1 (stereo unspecified)	110 nM	1.86	7.74	24.5 nM	1.9	5.75 nM
COc1ccccc1N1CCN(CC2COC3(CCN(S(=O)(=O)c4ccc(C)cc4)CC3)O2)CC1 (stereo unspecified)	8.32 nM	0.11	7.4	26.9 nM	0.36	10.7 nM
COc1ccccc1N1CCN(CC2COC3(CCN(S(=O)(=O)c4cccs4)CC3)O2)CC1 (stereo unspecified)	85.1 nM	0.16	7.46	60.3 nM	0.64	9.77 nM
COc1ccccc1N1CCN(CC2COC3(CCN(Cc4ccccc4)CC3)O2)CC1 (stereo unspecified)	16.6 nM	26.3	7.72	14.5 nM	7.58	4.68 nM
COc1ccccc1N1CCN(CC2COC3(CCN(S(=O)(=O)c4ccccc4)CC3)O2)CC1 (stereo unspecified)	85.1 nM	0.13	7.48	52.5 nM	0.37	12.3 nM
COc1ccccc1N1CCN(CC2COC3(CCN(C(C)=O)CC3)O2)CC1 (stereo unspecified)	1000 nM	0.05	7.17	64.6 nM	0.2	89.1 nM
COc1ccccc1N1CCN(CC2COC3(CCN(C(=O)Nc4ccccc4)CC3)O2)CC1 (stereo unspecified)	81.3 nM	0.12	7.22	33.1 nM	1.09	13.2 nM
CCCCNC(=O)N1CCC2(CC1)OCC(CN1CCN(c3ccccc3OC)CC1)O2 (stereo unspecified)	240 nM	0.77	7.38	79.4 nM	0.81	19.1 nM
COc1ccccc1N1CCN(CC2COC3(CCN(S(=O)(=O)c4cccc([N+](=O)[O-])c4)CC3)O2)CC1 (stereo unspecified)	69.2 nM	0.69	7.97	43.7 nM	1.02	0.912 nM
COc1ccccc1N1CCN(CC2COC3(CCOCC3)O2)CC1 (stereo unspecified)	324 nM	1.44	7.55	46.8 nM	0.6	25.1 nM
COc1ccccc1N1CCN(CC2COC3(CCN(S(C)(=O)=O)CC3)O2)CC1 (stereo unspecified)	363 nM	0.52	7.41	145 nM	0.59	23.4 nM
COc1ccccc1N1CCN(CC2COC3(CCN(S(=O)(=O)c4ccc(OC(F)(F)F)cc4)CC3)O2)CC1 (stereo unspecified)	148 nM	0.42	6.98	69.2 nM	2.45	26.3 nM
COc1ccccc1N1CCN(CC2COC3(CCN(C(=O)c4ccco4)CC3)O2)CC1 (stereo unspecified)	158 nM	0.49	7.43	42.7 nM	0.89	28.2 nM
COc1ccccc1N1CCN(CC2COC3(CCN(C(=O)C4CCCN4)CC3)O2)CC1 (stereo unspecified)	158 nM	0.07	7.43	36.3 nM	0.19	26.9 nM
COc1ccccc1N1CCN(CC2COC3(CCN(C(=O)NC(C)(C)C)CC3)O2)CC1 (stereo unspecified)	129 nM	0.13	7.63	87.1 nM	0.08	35.5 nM
COc1ccccc1N1CCN(CC2COC3(CCNCC3)O2)CC1 (stereo unspecified)	42.7 nM	0.13	7.74	158 nM	0.14	37.2 nM
